Assay results as given in ChEMBL document CHEMBL4052787, “Development of novel LP1-based analogues with enhanced delta opioid receptor profile” (Bioorg Med Chem, 2017).
Active and inactive are the calls of the source. No cut-off for these calls is given here.

Legend:
[1] = target: Mu-type opioid receptor (Rattus norvegicus, UniProt P33535); test: Displacement of [3H]-DAMGO from MOR in rat brain membranes by liquid scintillation counting analysis; type: cell membranes, Membrane
Procedure, shortened: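 Rat brain membranes, 0.4 mg/ml protein, incubated 45 min at 35 °C with 1 nM [3H]-DAMGO in 50 mM Tris-HCl pH 7.4. Filtration on PEI-presoaked GF/B filters, scintillation counting. Ki calculated; three experiments, each in duplicate.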

[2] = target: Delta-type opioid receptor (Rattus norvegicus, UniProt P33533); test: Displacement of [3H]-DPDPE from DOR in rat brain membranes by liquid scintillation counting analysis; type: cell membranes, Membrane
Procedure, shortened: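 Rat brain membranes at 0.5 mg/ml protein, 45 min at 35 °C with 2 nM [3H]-DPDPE in 50 mM Tris-HCl pH 7.4. Competitor range 10^-11 to 10^-5 M. Nonspecific binding with 10 μM naloxone. Filtered through PEI-soaked GF/B, scintillation counted. Ki derived; three separate experiments in duplicate.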

[3] = target: Kappa-type opioid receptor (Cavia porcellus, UniProt P41144); test: Displacement of [3H]-(+)-U69,593 from KOR in guinea pig brain membranes by liquid scintillation counting analysis; type: cell membranes, Membrane
Procedure, shortened: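 Guinea pig brain membranes (0.5 mg/ml) incubated 30 min at 30 °C with 1 nM [3H]-(+)-U69,593. Compounds tested from 10^-11 to 10^-5 M. Nonspecific binding with 10 μM unlabeled naloxone. GF/B filtration, liquid scintillation counting. Ki calculated; means of three experiments, each in duplicate.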

[4] = organism: Rattus norvegicus; test: Ratio of Ki for DOR in rat brain membranes to Ki for MOR in rat brain membranes; type: cell membranes
Procedure, shortened: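 Ratio of Ki values: DOR Ki (rat brain, [3H]-DPDPE, 2 nM) divided by MOR Ki (rat brain, [3H]-DAMGO, 1 nM), both from 45 min, 35 °C competition binding in 50 mM Tris-HCl pH 7.4.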

[5] = Ratio of Ki for KOR in guinea pig brain membranes to Ki for MOR in rat brain membranes; type: cell membranes
Procedure, shortened: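 Ratio of KOR Ki (guinea pig brain, 1 nM [3H]-(+)-U69,593, 30 min at 30 °C) to MOR Ki (rat brain, 1 nM [3H]-DAMGO, 45 min at 35 °C).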

[6] = target: mu/kappa opioid receptor (Cavia porcellus, UniProt P41144+P97266); test: Agonist activity at MOR/KOR in Dunkin-Hartley guinea pig ileum assessed as inhibition of electrically induced contractions after 5 mins
Procedure, shortened: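 Guinea pig ileum longitudinal muscle/myenteric plexus strips from male guinea pigs (200–300 g), 2 g load. Transmural single pulses 0.1 Hz, 0.3 ms, 200 mA. After 60–90 min equilibration in Krebs, compounds added cumulatively, at least 5 min each. Percent inhibition of contraction; IC50 by linear regression of log concentration–effect curves, at least three trials.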

[7] = Agonist activity at DOR in CD-1 mouse vasa deferentia assessed as inhibition of electrically induced contractions after 5 mins
Procedure, shortened: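 Mouse vas deferens at 0.5 g tension; after equilibration, pulses 20 Hz, 0.5 ms, 1 s duration every 40 s. After 60 min equilibration in Krebs, cumulative compound additions, minimum 5 min apart. Contraction inhibition as percent of baseline; IC50 from linear regression of log concentration–effect curves, at least three trials.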

[8] = target: Mu-type opioid receptor (Cavia porcellus) (UniProt P97266); test: Antagonist activity at MOR in Dunkin-Hartley guinea pig ileum assessed as inhibition of electrically induced contractions after 5 mins by measuring ratio of IC50 for test compounds in presence and absence of NLX
Procedure, shortened: (§1)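 Isolated tissue (ileum for MOR/KOR, vas deferens for DOR) pre-incubated with a 1 μM selective antagonist (NLX or NTI 20 min; norBNI 30 min), then agonist curves repeated. Ke from ratio of IC50 with and without antagonist, by single dose method. Mean ± SEM of four independent tissues.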

[9] = target: Kappa-type opioid receptor (Cavia porcellus) (UniProt P41144); test: Antagonist activity at KOR in Dunkin-Hartley guinea pig ileum assessed as inhibition of electrically induced contractions after 5 mins by measuring ratio of IC50 for test compounds in presence and absence of nBNI; procedure, shortened: as §1
[10] = organism: Mus musculus; test: Antagonist activity at DOR in CD-1 mouse vasa deferentia assessed as inhibition of electrically induced contractions after 5 mins by measuring ratio of IC50 for test compounds in presence and absence of […]; procedure, shortened: as §1
[11] = test system: Rattus norvegicus; test: Antinociceptive activity in rat assessed as reduction in response to heat administered ip measured 240 mins post dose by tail-flick test; type: functional, organism-based
[12] = organism: Rattus norvegicus; test: Antinociceptive activity in rat assessed as reduction in response to heat pretreated with naloxone for 30 mins prior to compound treatment by tail-flick test; type: functional
[13] = target: Kappa-type opioid receptor (Cavia porcellus) (UniProt P41144); test: Potency index, ratio of LP1 Ki to compound Ki for KOR in guinea pig brain membranes; type: cell membranes; conditions: Membrane
[14] = test system: Rattus norvegicus; test: Antinociceptive activity in rat assessed as reduction in response to heat administered ip measured 45 to 180 mins post dose by tail-flick test; type: functional, organism-based
[15] = test system: Rattus norvegicus; test: Antinociceptive activity in rat assessed as reduction in response to heat administered ip measured 60 mins post dose by tail-flick test; type: functional

Mu-type opioid receptor, sequence (P33535 whole entry): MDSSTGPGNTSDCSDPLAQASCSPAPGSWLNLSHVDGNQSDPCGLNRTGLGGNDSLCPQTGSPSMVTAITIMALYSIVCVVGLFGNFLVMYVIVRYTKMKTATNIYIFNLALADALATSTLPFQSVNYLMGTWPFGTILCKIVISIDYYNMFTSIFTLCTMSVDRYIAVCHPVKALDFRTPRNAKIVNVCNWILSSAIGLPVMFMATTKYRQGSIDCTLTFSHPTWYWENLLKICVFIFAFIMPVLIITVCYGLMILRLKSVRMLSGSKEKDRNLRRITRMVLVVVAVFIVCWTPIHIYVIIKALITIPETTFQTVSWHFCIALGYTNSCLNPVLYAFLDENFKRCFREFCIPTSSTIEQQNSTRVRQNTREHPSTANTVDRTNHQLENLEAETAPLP
Delta-type opioid receptor, sequence (P33533 whole entry): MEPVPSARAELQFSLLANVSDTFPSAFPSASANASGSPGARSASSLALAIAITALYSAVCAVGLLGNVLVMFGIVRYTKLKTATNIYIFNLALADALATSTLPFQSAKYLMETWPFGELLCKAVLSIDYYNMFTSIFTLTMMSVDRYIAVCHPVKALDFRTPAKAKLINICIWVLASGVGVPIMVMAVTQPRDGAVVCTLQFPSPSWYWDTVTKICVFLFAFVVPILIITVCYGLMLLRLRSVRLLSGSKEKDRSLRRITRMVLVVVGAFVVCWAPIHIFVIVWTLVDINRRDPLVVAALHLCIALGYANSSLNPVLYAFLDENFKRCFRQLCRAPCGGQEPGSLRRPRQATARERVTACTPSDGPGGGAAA
Kappa-type opioid receptor, sequence (P41144 whole entry): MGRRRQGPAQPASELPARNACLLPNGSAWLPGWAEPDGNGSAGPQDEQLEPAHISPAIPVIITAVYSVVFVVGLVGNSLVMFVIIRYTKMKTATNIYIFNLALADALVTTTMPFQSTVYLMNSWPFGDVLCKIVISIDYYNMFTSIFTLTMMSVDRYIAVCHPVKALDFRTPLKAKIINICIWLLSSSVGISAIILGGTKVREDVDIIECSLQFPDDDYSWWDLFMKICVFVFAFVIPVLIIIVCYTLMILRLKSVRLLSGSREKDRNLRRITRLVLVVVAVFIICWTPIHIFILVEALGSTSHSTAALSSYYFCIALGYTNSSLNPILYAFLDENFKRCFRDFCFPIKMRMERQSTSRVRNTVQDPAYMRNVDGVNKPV
Kappa-type opioid receptor (Cavia porcellus), sequence (P41144 whole entry): as above
Mu-type opioid receptor (Cavia porcellus), sequence (P97266 whole entry): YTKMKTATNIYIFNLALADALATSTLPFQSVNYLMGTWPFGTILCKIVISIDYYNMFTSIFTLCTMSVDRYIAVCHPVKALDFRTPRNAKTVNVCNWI

Structure (SMILES) | Ki [1] | Ki [2] | Ki [3] | Ratio Ki [4] | Ratio Ki [5] | IC50 [6] | IC50 [7] | Ke [8] | Ke [9] | Ke [10] | Activity [11] | Activity [12] | Ratio Ki [13] | Activity [14] | ED50 ([15]; 1 h) | Activity [15]
C[C@H]1[C@H]2Cc3ccc(O)cc3[C@]1(C)CCN2C[C@H](O)c1ccccc1 | 2.47 nM | 9.6 nM | 7.3 nM | 3.88 | 2.95 | 49.2 nM | 10.8 nM | 35 nM | 20 nM | 4 nM | Dose-dependent effect | inactive | 15 |  |  | 
C[C@H]1[C@H]2Cc3ccc(O)cc3[C@]1(C)CCN2CC(C)(O)c1ccccc1 (stereo partly specified) | 60 nM | 160 nM | 10.5 nM | 2.66 | 0.17 | 194.4 nM | 794 nM |  |  |  |  |  | 10 |  |  | 
C[C@H]1[C@H]2Cc3ccc(O)cc3[C@]1(C)CCN2CCC(=O)Nc1ccccc1 |  |  |  | 33.8 | 132 | 1.9 nM | 1240 nM | 2.3 nM | 10.8 nM |  |  |  |  |  |  | 
COC(CN1CC[C@@]2(C)c3cc(O)ccc3C[C@@H]1[C@@H]2C)c1ccccc1 (stereo partly specified) | 1.08 nM | 6.6 nM | 15.2 nM | 6.1 | 14.1 | 21.5 nM | 4.4 nM | 19 nM | > 3000 nM | 3.9 nM | Dose-dependent effect | inactive | 7 | Active | 0.9 mg/kg | 
CN1CC[C@]23c4c5ccc(O)c4O[C@H]2[C@@H](O)C=C[C@H]3[C@H]1C5 |  |  |  |  |  |  |  |  |  |  |  |  |  |  |  | inactive
C[C@H]1[C@H]2Cc3ccc(O)cc3[C@]1(C)CCN2C[C@@H](O)c1ccccc1 | 0.5 nM | 0.8 nM | 2.22 nM | 1.6 | 4.44 | 9.9 nM | 11.8 nM | 21 nM | 9 nM | 5.4 nM | Dose-dependent effect | inactive | 49 |  |  | 
